This passage reports self-cleavage results from the RNAGym collection of RNA variant scans (doi:10.1002/anie.201605470).

To fix the notation:
B1: Osa-1-4 twister ribozyme (parent)
chain: CCGCCUAACACUGCCAAUGCCGGUCCCAAGCCCGGAUAAAAGUGGAGGGGGCGG

The variants in the data set derive from B1. The experiment in a line: self-cleavage, relative activity (ratio to wild type); higher = more cleavage; co-transcriptional. In short, it runs like this:
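Relative activity is the fraction cleaved divided by that of the wild-type ribozyme. The library came from a DNA template for a 54-nucleotide Oryza sativa twister ribozyme, doped at the 48 positions downstream of the cleavage site with 97 % wild-type base and 1 % of each other base. After 2 h of in vitro transcription at 37 °C with co-transcriptional self-cleavage, the RNA was reverse-transcribed with a template-switching oligonucleotide, amplified by PCR and deep-sequenced, and reads with or without upstream sequence gave the cleavage status.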
Turning to C52A G35U, the self-cleavage was found to be 0.81. The value for C52A G35C was 0.22. To C52A G35A belongs 0.8; to G50U U43C, 0.68; to G50U U43A, 0.92. The value for G50U U43G was 0.71; that for G51A U43A was 0.25; that for G51A U43G was 0.1. For the variant G51A U43C, the self-cleavage came out at 0.2. The value for C52G G13C was 0.07; that for C52G G13U was 0.06; that for C52G G13A was 0.12.

Consider C52A G30U, for which the self-cleavage came to 0.04. To C52A G30C belongs 0.06; to C52A G30A, 0.04. The value for C52A U12C was 0.48; that for C52A U12G was 0.18. The value for C52A U12A was 0.71; that for G51C U18A was 0.12; that for G51C U18C was 0.13. For G51C U18G, the self-cleavage was found to be 0.13.

For G51U U43G, the self-cleavage stood at 0.08. The value for G51U U43C was 0.11; that for G51U U43A was 0.13; that for C52G G23A was 0.28. On to C52G G23U, for which the self-cleavage came out at 0.14. The value for C52G G23C was 0.09; that for C52G C9A was 0.57. Take C52G C9U: the self-cleavage came to 0.85. To C52G C9G belongs 0.86; to G51A G54C, 0.95; to G51A G54U, 0.83. The value for G51A G54A was 0.85; that for G51U U12A was 0.09; that for G51U U12G was 0.05.

Turning to G51U U12C, the self-cleavage stood at 0.08.

For C52A G48C, the self-cleavage came out at 0.1.

For C52A G48A, the self-cleavage stood at 0.14. The value for C52A G48U was 0.07; that for C52A G50C was 0.14.

With C52A G50U, the self-cleavage came out at 0.25.

With C52A G50A, the self-cleavage is 0.69. To G51A belongs 0.77. For the variant G51U, the self-cleavage worked out at 0.44. The value for G51C was 0.17; that for C52A U37G was 1.06. The value for C52A U37A was 0.9; that for C52A U37C was 1.02; that for C52A U43C was 0.5. Turning to C52A U43G, the self-cleavage worked out at 0.37.

Turning to C52A U43A, the self-cleavage was found to be 0.85. To G51A U12C belongs 0.22; to G51A U12G, 0.07; to G51A U12A, 0.22. To C52A belongs 1.02; to C52G, 1.01. The value for C52G G42U was 0.14. With C52G G42C, the self-cleavage is 0.22.

Regarding C52G G42A, the self-cleavage was 0.75. The value for G51U U24C was 0.05; that for G51U U24G was 0.02. The value for G51U U24A was 0.05. On to C52A U18G, for which the self-cleavage was 0.82. C52A U18C: the self-cleavage is 0.93.

For C52A U18A, the self-cleavage turned out to be 0.93. C52A G34U: the self-cleavage was 0.39.

Regarding C52A G34C, the self-cleavage stood at 0.21.

As for C52A G34A, the self-cleavage is 0.65. To C52A G51C belongs 0.43; to C52A G51U, 0.48; to C52A G51A, 0.9. To C52A U24C belongs 0.18; to C52A U24G, 0.04. The value for C52A U24A was 0.14; that for G51C G53C was 0.04. For the variant G51C G53A, the self-cleavage was 0.07. The value for G51C G53U was 0.06; that for C52G G35C was 0.36.

On to C52G G35U, for which the self-cleavage was 0.91. To C52G G35A belongs 0.84; to C52G G22C, 0.09. The value for C52G G22U was 0.35. To C52G G22A belongs 0.75; to C52A G54A, 0.69. C52A G54U: the self-cleavage is 0.89. To C52A G54C belongs 0.87. The value for G51A U37C was 0.82; that for G51A U37G was 0.78; that for G51A U37A was 0.39. To C52A G19A belongs 0.42; to C52A G19U, 0.2; to C52A G19C, 0.08.

Regarding C52G G30C, the self-cleavage stood at 0.07. To C52G G30A belongs 0.06. To C52G G30U belongs 0.05; to G51C U37C, 0.14; to G51C U37A, 0.08. To G51C U37G belongs 0.18.

With G51A U24C, the self-cleavage was found to be 0.08.

Take G51A U24G: the self-cleavage came out at 0.02. To G51A U24A belongs 0.08; to G51U U37A, 0.15; to G51U U37C, 0.51. On to G51U U37G, for which the self-cleavage came out at 0.4. To C52A G53C belongs 0.5; to C52A G53A, 0.92. To C52A G53U belongs 0.8; to C52A G22C, 0.07; to C52A G22A, 0.71. The value for C52A G22U was 0.17; that for G51U U18G was 0.35.

For the variant G51U U18C, the self-cleavage was found to be 0.29. The value for G51U U18A was 0.31; that for G51U G54A was 0.25; that for G51U G54C was 0.51. The value for G51U G54U was 0.4; that for G51A G53A was 0.64. With G51A G53C, the self-cleavage is 0.06. To G51A G53U belongs 0.17; to C52A C9A, 0.55; to C52A C9U, 0.82. The value for C52A C9G was 0.8; that for G51C U43C was 0.06. With G51C U43A, the self-cleavage was determined as 0.06. The value for G51C U43G was 0.06; that for C52G G19U was 0.27; that for C52G G19A was 0.55.

Regarding C52G G19C, the self-cleavage was 0.14. As to C52G G34C, the self-cleavage is 0.17. With C52G G34U, the self-cleavage stood at 0.42. With C52G G34A, the self-cleavage came to 0.77.

For the variant C52A G49U, the self-cleavage worked out at 0.1.

Consider C52A G49A, for which the self-cleavage is 0.21.

As to C52A G49C, the self-cleavage came to 0.08.

For the variant C52A G13C, the self-cleavage came out at 0.04.

As for C52A G13U, the self-cleavage was found to be 0.03. With C52A G13A, the self-cleavage was found to be 0.08.

For G51U G53C, the self-cleavage was 0.05.

G51U G53A: the self-cleavage turned out to be 0.19.

G51U G53U: the self-cleavage stood at 0.12. In the case of C52A G45C, the self-cleavage is 0.07.

For C52A G45U, the self-cleavage turned out to be 0.1. With C52A G45A, the self-cleavage came to 0.26. The value for C52A G44U was 0.93; that for C52A G44A was 0.98; that for C52A G44C was 0.96. Regarding C52A G42C, the self-cleavage amounted to 0.16.

In the case of C52A G42A, the self-cleavage was found to be 0.68.

With C52A G42U, the self-cleavage was determined as 0.11. To C52A G47U belongs 0.21; to C52A G47C, 0.1. The value for C52A G47A was 0.22; that for G51C U12A was 0.05; that for G51C U12C was 0.04. To G51C U12G belongs 0.05; to C52A G23C, 0.06; to C52A G23U, 0.09.

Turning to C52A G23A, the self-cleavage came to 0.17. The value for G51C U24G was 0.02; that for G51C U24A was 0.04. As to G51C U24C, the self-cleavage is 0.04. The value for G51C G54U was 0.12. To G51C G54C belongs 0.34; to G51C G54A, 0.09; to G51A U18G, 0.64.

Take G51A U18A: the self-cleavage was 0.62.

Consider G51A U18C, for which the self-cleavage is 0.46.
